Test [1] relates to Pseudomonas aeruginosa. The experiment in a line: Evaluation of in vitro antimicrobial activity with an agar diffusion assay against Pseudomonas aeruginosa; Inactive. Type of test: functional, organism-based. The method, boiled down:
(§1)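 Agar diffusion assay. A standard antibiotic was run to validate the assays, with data reproducible to ± 3 mm between assays.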
Background: Agar diffusion results depend on both activity and mobility in agar.

Test [2] deals with Proteus vulgaris. The experiment in a line: Evaluation of in vitro antimicrobial activity with an agar diffusion assay against Proteus vulgaris. Type of test: functional. The method, boiled down: as §1
For test [3], the system named is Escherichia coli. The experiment in a line: Evaluation of in vitro antimicrobial activity with an agar diffusion assay against Escherichia coli. It counts as functional. The essentials: as §1
In test [4] the test system is Micrococcus luteus. In words: Evaluation of in vitro antimicrobial activity with an agar diffusion assay against Micrococcus luteus. Type of test: functional. The essentials:
as §1

The subject of test [5] is Penicillium oxalicum. The experiment in a line: Evaluation of in vitro antimicrobial activity with an agar diffusion assay against Penicillium oxalicum. It counts as functional, pencillium oxalicum. The essentials: as §1
Test [6] concerns Staphylococcus aureus. The experiment in a line: Evaluation of in vitro antimicrobial activity with an agar diffusion assay against Staphylococcus aureus. Type of test: functional. The method, boiled down: as §1
A short description of test [7]: Evaluation of in vitro antimicrobial activity with an agar diffusion assay against Salmonella schottmuelleri. It counts as functional. The method, boiled down:
as §1

The subject of test [8] is Pseudomonas aeruginosa. In words: Evaluation of in vitro antimicrobial activity with an agar diffusion assay against Pseudomonas aeruginosa. It counts as functional. The method, boiled down: as §1
The test system of test [9] is Klebsiella pneumoniae. The experiment in a line: Evaluation of in vitro antimicrobial activity with an agar diffusion assay against Klebsiella pneumoniae. Type of test: functional. The essentials: as §1
The test system of test [10] is Bacillus subtilis. In words: Evaluation of in vitro antimicrobial activity with an agar diffusion assay against Bacillus subtilis. Type of test: functional. The essentials:
as §1

Test [11] deals with Pseudomonas. In words: Evaluation of in vitro antimicrobial activity with an agar diffusion assay against Pseudomonas fluorescence. Type of test: functional. The essentials:
as §1

In test [12] the test system is L1210. The experiment in a line: In vitro evaluation of the antileukemic (cytotoxic) activity against L1210 cells in suspension. It counts as functional, Mus musculus.
The subject of test [13] is Saccharomyces pastorianus. In words: Evaluation of in vitro antimicrobial activity with an agar diffusion assay against Saccharomyces pastorianus. It counts as functional. The method, boiled down: as §1
In test [14] the test system is Klebsiella pneumoniae. The experiment in a line: In vitro evaluation of antimicrobial activity with microplate broth dilution assay against Klebsiella pneumoniae UC58. It counts as functional. The method, boiled down:
(§2)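 Serial twofold dilutions prepared in modified brain heart infusion broth in microplate wells. Each well inoculated with standardized cell suspension to ~10^6 viable cells per mL of drug-supplemented medium. Plates incubated 37 °C for 20 h. MIC read as lowest concentration inhibiting visible growth.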
In general terms: In broth dilution the organism is exposed to a series of concentrations in liquid medium.

Test [15] concerns Salmonella typhi. In words: In vitro evaluation of antimicrobial activity with microplate broth dilution assay against Salmonella typhi UC215. Type of test: functional, Salmonella enterica subsp. enterica serovar Typhi. The following applies: Salmonella enterica. The essentials: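 Twofold serial dilutions in modified brain heart infusion broth in microplate wells, each inoculated with standardized cell suspension to about 10^6 viable cells/mL final. Incubated 37 °C for 20 h. MIC read as the lowest concentration inhibiting visible growth.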

Test [16] can be described thus: In vitro evaluation of antimicrobial activity with microplate broth dilution assay against Salmonella schottmuelleri UC126. It counts as functional. The essentials: as §2
The subject of test [17] is Serratia marcescens. In words: In vitro evaluation of antimicrobial activity with microplate broth dilution assay against Serratia marcescens UC131. It counts as functional. The essentials:
as §2

The test system of test [18] is Proteus mirabilis. The experiment in a line: In vitro evaluation of antimicrobial activity with microplate broth dilution assay against Proteus mirabilis UC6671. It counts as functional. The method, boiled down: as §2
Test [19] relates to Escherichia coli. The experiment in a line: In vitro evaluation of antimicrobial activity with microplate broth dilution assay against Escherichia coli UC45. It counts as functional. The method, boiled down: as §2
Test [20] deals with Enterococcus faecalis. The experiment in a line: In vitro evaluation of antimicrobial activity with microplate broth dilution assay against Streptococcus faecalis UC694. Type of test: functional, streptococcus feacal. The essentials: as §2
Test [21] concerns L1210. In words: In vitro antileukemic (cytotoxic) activity against L1210 cells in suspension. Type of test: functional, Mus musculus. The following applies: for IC50: Mus musculus, L1210, read-out: ID50 (the source's name).
For test [22], the system named is Providencia stuartii. In words: In vitro evaluation of antimicrobial activity with microplate broth dilution assay against Providencia stuartii UC6570. It counts as functional. The method, boiled down:
as §2

Test [23] has as its system Staphylococcus aureus. In words: In vitro evaluation of antimicrobial activity with microplate broth dilution assay against Staphylococcus aureus UC76. Type of test: functional. The method, boiled down: as §2
In test [24] the test system is Proteus vulgaris. In words: In vitro evaluation of antimicrobial activity with microplate broth dilution assay against Proteus vulgaris UC93. It counts as functional. The method, boiled down: as §2
Test [25] deals with Shigella flexneri. In words: In vitro evaluation of antimicrobial activity with microplate broth dilution assay against Shigella flexneri UC143. It counts as functional. The method, boiled down: as §2
Test [26] has as its system Pseudomonas aeruginosa. The experiment in a line: In vitro evaluation of antimicrobial activity with microplate broth dilution assay against Pseudomonas aeruginosa UC95. It counts as functional. The essentials:
as §2

In test [27] the test system is Enterococcus faecalis. In words: In vitro evaluation of antimicrobial activity with microplate broth dilution assay against Streptococcus faecalis UC694.

Converted amounts (≈) assume the structure as drawn. “And” between values parts separate entries of the source, which are not always exact repeats. Identical values can stand only once. The source made the active and inactive calls. No cut-off for these calls is given here.

For the compound `CCCCCCCCCCCCCCCC(=O)OCn1oc(=O)c2ccccc21`, in test [1], the Zone of inhibition entry is “inactive”.
For `O=C(COc1ccccc1)OCn1oc(=O)c2ccccc21`, the Zone of inhibition in [2] is 21 mm; in test [3] it was 18 mm; in [4] it was 19 mm; in [5] it was 24 mm; in test [6], 15 mm; in test [7] it was 20 mm. The Zone of inhibition in [8] is 19 mm; in [9] it was 22 mm; in [10], 20 mm; in test [11] it was 31 mm.
As to `COCn1oc(=O)c2ccccc21`, the Zone of inhibition result in [1] is “inactive”.
The MIC is the lowest concentration that inhibits growth of the organism. A higher MIC goes with a less susceptible organism. In [12], `CC(=O)OCn1oc(=O)c2ccccc21` registered an ID90 of 19 µg/mL (≈ 91.7 µM). In addition, the Zone of inhibition was 25 mm in [2]; 26 mm in [3]; 17 mm in test [13]; 24 mm in test [4]; 43 mm in test [5]; 15 mm in test [6]. The Zone of inhibition in test [7] is 22 mm; in [8] it was 32 mm; in [9] it was 24 mm; in [10] it was 24 mm; in test [11], 32 mm. The MIC in test [14] is 62.5 µg/mL (≈ 302 µM); in test [15], 62.5 µg/mL (≈ 302 µM); in [16] it was 62.5 µg/mL (≈ 302 µM); in test [17], 15.6 µg/mL (≈ 75.3 µM); in [18] it was 62.5 µg/mL (≈ 302 µM); in [19] it was 125 µg/mL (≈ 603 µM). Further, the MIC in test [20] is > 250 µg/mL; in test [22] it was 125 µg/mL (≈ 603 µM); in [23], > 250 µg/mL; in test [24], 15.6 µg/mL (≈ 75.3 µM); in test [25], 62.5 µg/mL (≈ 302 µM). The IC50 in test [21] came out at 5.1 µg/mL (≈ 24.6 µM).
Turning to `CNC(=O)OCn1oc(=O)c2ccccc21`, in test [12], the ID90 came out at 8.6 µg/mL (≈ 38.7 µM). Further, the Zone of inhibition came out at 32 mm in [2]; 30 mm in test [3]; 33 mm in test [4]; 46 mm in [5]; 28 mm in test [7]; 39 mm in [8]. Besides, the Zone of inhibition was 23 mm in test [9], 16 mm in [10] and 33 mm in test [11]. Moreover, the MIC amounted to 62.5 µg/mL (≈ 281 µM) in test [14]; 15.6 µg/mL (≈ 70.2 µM) in test [15]; 31.2 µg/mL (≈ 140 µM) in test [16]; 3.9 µg/mL (≈ 17.6 µM) in test [17]; 31.2 µg/mL (≈ 140 µM) in [18]; 31.2 µg/mL (≈ 140 µM) in test [19]. In addition, the MIC in test [22] came out at 62.5 µg/mL (≈ 281 µM); in test [23], 62.5 µg/mL (≈ 281 µM); in [24], 15.6 µg/mL (≈ 70.2 µM); in [26], 15.6 µg/mL (≈ 70.2 µM); in test [25], 31.2 µg/mL (≈ 140 µM). Besides, the IC50 in test [21] worked out at 3.5 µg/mL (≈ 15.8 µM).
In [12], `Cc1ccc(C(=O)OCn2oc(=O)c3ccccc32)cc1` registered an ID90 of 17 µg/mL (≈ 60 µM). Further, the Zone of inhibition in test [2] turned out to be 22 mm; in [3], 18 mm; in test [5] it was 24 mm; in test [7], 17 mm; in test [8] it was 22 mm; in test [9] it was 21 mm. Also, the Zone of inhibition in test [10] and in test [11] was 20 mm in each case. In [21], the IC50 was 4.6 µg/mL (≈ 16.2 µM).
Regarding `Cn1oc(=O)c2ccccc21`, the Zone of inhibition entry in test [1] is “inactive”.
As for `O=C(CCCCCI)OCn1oc(=O)c2ccccc21`, the Zone of inhibition in [2] was 15 mm; in [5], 26 mm; in test [8], 17 mm; in [10], 15 mm; in [11] it was 23 mm. The compound also returned an ID50 in [21] of 19 µg/mL (≈ 48.8 µM).
As to `Oc1onc2ccccc12`, the Zone of inhibition in test [2] is 30 mm; in test [3], 25 mm; in [13], 16 mm; in test [4] it was 27 mm; in [5], 41 mm; in test [6], 15 mm. Besides, the Zone of inhibition in test [7] amounted to 26 mm; in test [8], 30 mm; in test [9], 26 mm; in test [10] it was 22 mm; in test [11] it was 35 mm. Besides, in test [21], the ID50 was 3.1 µg/mL and 8 µg/mL.
For the compound `CS(=O)(=O)n1oc(=O)c2ccccc21`, in test [8], the Zone of inhibition was 31 mm. For the same compound, the ID50 in test [21] was 3.7 µg/mL and 8.6 µg/mL.
Turning to `O=C(NCCCCCI)n1oc(=O)c2ccccc21`, the Zone of inhibition entry in [1] was “inactive”. In addition, the ID50 in test [21] is 3.7 µg/mL and 8.6 µg/mL.
`CNC(=O)n1oc(=O)c2ccccc21`: the Zone of inhibition in test [2] was determined as 19 mm; in [8] it was 24 mm; in test [9], 16 mm. For the same compound, the ID50 in test [21] is 4.9 µg/mL and 14 µg/mL.
Consider `CC(=O)n1oc(=O)c2ccccc21`, for which the Zone of inhibition in test [2] turned out to be 23 mm; in test [3], 26 mm; in [13] it was 21 mm; in test [4] it was 18 mm; in test [5], 49 mm; in test [7] it was 20 mm. Further, the Zone of inhibition in [8] was 38 mm; in test [9] it was 20 mm; in [10], 24 mm; in test [11], 31 mm. Besides, the ID50 in test [21] is 3.4 µg/mL and 8.7 µg/mL.
With `CC(C)C(=O)OCn1oc(=O)c2ccccc21`, the Zone of inhibition in test [2] was 24 mm; in test [3] it was 17 mm; in [4], 22 mm; in test [5], 29 mm; in test [6] it was 17 mm; in [7], 23 mm. Moreover, the Zone of inhibition in test [8] is 22 mm; in test [9], 22 mm; in [10], 17 mm; in test [11], 33 mm.
With `CC(C)(C)C(=O)OCn1oc(=O)c2ccccc21`, the Zone of inhibition in [2] worked out at 18 mm; in test [3] it was 17 mm; in test [4], 18 mm; in test [5], 31 mm; in [6] it was 18 mm; in test [7], 22 mm. Besides, the Zone of inhibition in [8] amounted to 20 mm; in [9] it was 21 mm; in [10], 18 mm; in test [11], 30 mm.
Consider `O=c1on(CO)c2ccccc12`, for which the MIC in [14] stood at 31.6 µg/mL (≈ 191 µM); in test [15] it was 7.8 µg/mL (≈ 47.2 µM); in [16], 31.2 µg/mL (≈ 189 µM); in [17], 2 µg/mL (≈ 12.1 µM); in [18], 15.6 µg/mL (≈ 94.5 µM); in test [19] it was 15.6 µg/mL (≈ 94.5 µM). Moreover, the MIC was 31.2 µg/mL (≈ 189 µM) in test [22]; 62.5 µg/mL (≈ 378 µM) in test [23]; 3.9 µg/mL (≈ 23.6 µM) in test [24]; 7.8 µg/mL (≈ 47.2 µM) in test [26]; 250 µg/mL (≈ 1510 µM) in test [27]; 15.6 µg/mL (≈ 94.5 µM) in [25].

The values above are taken from ChEMBL document CHEMBL1122797, “Benzisoxazolones: antimicrobial and antileukemic activity” (1984).
